In general, inhibition refers to the relative decrease from the control value, in per cent. For orientation: ED50 means the midpoint of the dose-response relation. For orientation: inhibition in vivo means the relative decrease from the control value, in per cent. A word on the IC50: it is the point on the concentration scale where inhibition reaches its midpoint.

Activity calls are given as the source filed them. The rule behind the calls is not given here.

Experiment [1] concerns the target Kappa-type opioid receptor (Mus musculus) (UniProt P33534). Put plainly: Agonist activity at kappa opioid receptor in ddy mouse vas deferens assessed as inhibition of electric stimulation-induced contraction at 1 uM. It counts as functional, tissue-based.
The test system of experiment [2] is Mus musculus. The experiment can be described thus: Antinociceptive activity in sc dosed mouse assessed as inhibition of acetic acid-induced writhing administered 15 mins before acetic acid challenge. Format: functional. In outline: (§1)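 Male mice (5 weeks old) received test compound sc into the rostral back or po, 15 min before ip 0.6% aqueous acetic acid (0.1 mL/10 g). Writhes were counted over 10 min, starting 10 min after the acid. […] The po/sc ED50 ratio was calculated.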
Background: Writhing tests count abdominal constrictions after an irritant is injected.

Experiment [3] addresses Delta-type opioid receptor (Mus musculus) (UniProt P32300). Put plainly: Equilibrium constant, ratio of IC50 for delta opioid receptor in ddy mouse vas deferens in presence of 10 nM Naltrindole to IC50 for delta opioid receptor in ddy mouse vas deferens. In outline: (§2)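 Electrically stimulated ddY mouse vas deferens was held in Krebs-Henseleit at 37 °C under 95% O2/5% CO2. Tissue was preincubated 20 min with antagonist before the test agonist: naloxone 30 nM (μ), NTI 10 nM (δ), or nor-BNI 10 nM (κ). IC50s were compared with and without antagonist. Ke = [antagonist]/(IC50 ratio − 1).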

Experiment [4] addresses Kappa-type opioid receptor (Mus musculus) (UniProt P33534). The experiment can be described thus: Equilibrium constant, ratio of IC50 for kappa opioid receptor in ddy mouse vas deferens in presence of 10 nM nor-BNI to IC50 for kappa opioid receptor in ddy mouse vas deferens. In outline: as §2
Experiment [5] deals with Mu-type opioid receptor (Mus musculus) (UniProt P42866). The experiment can be described thus: Equilibrium constant, ratio of IC50 for mu opioid receptor in ddy mouse vas deferens in presence of 30 nM naloxone to IC50 for mu opioid receptor in ddy mouse vas deferens. In outline:
as §2

The test system of experiment [6] is Mus musculus. Put plainly: Antinociceptive activity in mouse assessed as inhibition of acetic acid-induced writhing at 10 mg/kg, sc administered 15 mins before acetic acid challenge. Format: functional. The conditions noted are these: route subcutaneous. In outline: as §1
Experiment [7] has as its target Kappa-type opioid receptor (Mus musculus, UniProt P33534). The experiment can be described thus: Agonist activity at kappa opioid receptor in ddy mouse vas deferens assessed as inhibition of electric stimulation-induced contraction. Format: functional, tissue-based.
Experiment [8] has as its system Mus musculus. Put plainly: Ratio of ED50 for acetic acid-induced writhing in po dosed mouse to ED50 for acetic acid-induced writhing in sc dosed mouse. Format: functional. In outline:
as §1

For experiment [9], the system named is Mus musculus. Put plainly: Antinociceptive activity in po dosed mouse assessed as inhibition of acetic acid-induced writhing administered 15 mins before acetic acid challenge. Format: functional. In outline:
as §1

Experiment [10] relates to Mus musculus. Put plainly: Inhibition of acetic acid-induced writhing in sc dosed mouse up to 180 mins administered 15 mins before acetic acid challenge. Format: functional, organism-based.
The subject of experiment [11] is Mus musculus. The experiment can be described thus: Antinociceptive activity in sc dosed mu opioid receptor antagonist naloxone treated mouse assessed as inhibition of acetic acid-induced writhing administered 15 mins before acetic acid challenge. It counts as functional, organism-based.
Experiment [12] concerns Mus musculus. The experiment can be described thus: Antinociceptive activity in sc dosed kappa opioid receptor antagonist nor-BNI treated mouse assessed as inhibition of acetic acid-induced writhing administered 15 mins before acetic acid challenge. It counts as functional, organism-based.
In experiment [13] the test system is Mus musculus. The experiment can be described thus: Antinociceptive activity in sc dosed delta opioid receptor antagonist […] treated mouse assessed as inhibition of acetic acid-induced writhing administered 15 mins before acetic acid challenge. Format: functional, organism-based.

Regarding `CCCCCCS[C@@H]1CC[C@@]2(O)[C@H]3Cc4ccc(O)c5c4[C@@]2(CCN3CC2CC2)[C@H]1O5`, the inhibition in experiment [1] turned out to be 38%. Also, the ED50 with Mus musculus [2] was 15.8 mg/kg.
With `CCCCCC(=O)N[C@@H]1CC[C@@]2(O)[C@H]3Cc4ccc(O)c5c4[C@@]2(CCN3CC2CC2)[C@H]1O5`, the results for the Ke in experiment [3], in experiment [4] and in experiment [5] were 2.3 nM, 0.26 nM and 0.0044 µM, respectively. For the same compound, the inhibition in vivo at 10 mg/kg in the experiment on Mus musculus [6] came out at 25%. Besides, the IC50 in experiment [7] was 25 nM.
`CN(C(=O)/C=C/c1ccccc1)[C@H]1CC[C@@]2(O)[C@H]3Cc4ccc(O)c5c4[C@@]2(CCN3CC2CC2)[C@H]1O5`: the Ke in experiment [3] turned out to be 41.6 nM; in [4] it was 0.16 nM; in experiment [5], 14 µM. The figures for the 50% effective dose (ED50) in the experiment on Mus musculus [2] and in the experiment with Mus musculus [9] were 0.0033 mg/kg and 0.032 mg/kg, respectively. In addition, the “Ratio ED50” value with Mus musculus [8] came out at 9.7. The IC50 in [7] stood at 0.42 nM. In the experiment on Mus musculus [10], the outcome was Active.
In the case of `CN(C(=O)/C=C/c1ccoc1)[C@@H]1CC[C@@]2(O)[C@H]3Cc4ccc(O)c5c4[C@@]2(CCN3CC2CC2)[C@H]1O5.Cl` [NALFURAFINE HYDROCHLORIDE], the outcome in the experiment with Mus musculus [11], in the experiment with Mus musculus [13] and in the experiment with Mus musculus [10] was Active. Moreover, the result in the experiment with Mus musculus [12] was inactive. The ED50 with Mus musculus [9] is 0.032 mg/kg.

Source of the values: ChEMBL document CHEMBL1142487, “Design, synthesis, and structure-activity relationship of novel opioid kappa-agonists” (Bioorg Med Chem, 2008).
